Measurements as given in ChEMBL document CHEMBL4834471 (J Med Chem, 2021).
Active and inactive are the calls of the source. No cut-off for these calls is given here.

Legend:
[1] = molecular target: T1, Prostaglandin G/H synthase 1 (Ovis aries) (UniProt P05979); experiment: Inhibition of ovine COX-1 assessed as reduction in 12-HHT formation at 10 uM using arachidonic acid as substrate preincubated for 6 mins followed by substrate addition by RPL-HPLC method
T1 sequence (whole entry): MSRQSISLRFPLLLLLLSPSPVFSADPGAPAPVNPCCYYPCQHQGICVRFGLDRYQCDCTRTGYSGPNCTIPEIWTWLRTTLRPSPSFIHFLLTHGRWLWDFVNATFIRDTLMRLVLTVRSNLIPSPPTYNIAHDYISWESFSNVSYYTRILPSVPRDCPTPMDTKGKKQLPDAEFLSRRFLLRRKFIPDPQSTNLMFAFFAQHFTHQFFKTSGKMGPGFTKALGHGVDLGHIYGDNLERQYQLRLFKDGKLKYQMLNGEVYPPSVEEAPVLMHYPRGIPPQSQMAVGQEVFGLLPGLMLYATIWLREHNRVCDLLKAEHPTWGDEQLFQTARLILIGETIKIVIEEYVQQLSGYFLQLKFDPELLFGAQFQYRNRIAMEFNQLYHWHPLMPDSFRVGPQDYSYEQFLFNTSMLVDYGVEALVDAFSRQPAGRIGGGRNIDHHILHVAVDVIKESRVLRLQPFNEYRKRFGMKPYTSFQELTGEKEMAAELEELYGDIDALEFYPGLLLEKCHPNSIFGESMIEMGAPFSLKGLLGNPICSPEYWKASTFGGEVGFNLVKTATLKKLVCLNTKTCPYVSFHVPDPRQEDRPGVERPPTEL

Monocyte = experiment: Cytotoxicity against human monocytes assessed as reduction in LDH release at <=1 uM after 2 to 24 hrs by CytoTox96 nonradioactive assay; assay type: cell-based; details: time 2-24 hrs
How it was run: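 Monocytes at 4 × 10^5/mL in monocyte medium treated 2 or 24 h at 37 °C, 5% CO2, with 0.1% DMSO vehicle. LDH release measured by CytoTox 96 kit, with Triton X-100 (0.8%) defining maximum release.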

[2] = molecular target: T2, Prostaglandin G/H synthase 2 (Homo sapiens) (UniProt P35354); experiment: Inhibition of recombinant human COX-2 assessed as reduction in 12-HHT formation at 10 uM using arachidonic acid as substrate preincubated for 6 mins followed by substrate addition by RPL-HPLC method
T2 sequence (whole entry): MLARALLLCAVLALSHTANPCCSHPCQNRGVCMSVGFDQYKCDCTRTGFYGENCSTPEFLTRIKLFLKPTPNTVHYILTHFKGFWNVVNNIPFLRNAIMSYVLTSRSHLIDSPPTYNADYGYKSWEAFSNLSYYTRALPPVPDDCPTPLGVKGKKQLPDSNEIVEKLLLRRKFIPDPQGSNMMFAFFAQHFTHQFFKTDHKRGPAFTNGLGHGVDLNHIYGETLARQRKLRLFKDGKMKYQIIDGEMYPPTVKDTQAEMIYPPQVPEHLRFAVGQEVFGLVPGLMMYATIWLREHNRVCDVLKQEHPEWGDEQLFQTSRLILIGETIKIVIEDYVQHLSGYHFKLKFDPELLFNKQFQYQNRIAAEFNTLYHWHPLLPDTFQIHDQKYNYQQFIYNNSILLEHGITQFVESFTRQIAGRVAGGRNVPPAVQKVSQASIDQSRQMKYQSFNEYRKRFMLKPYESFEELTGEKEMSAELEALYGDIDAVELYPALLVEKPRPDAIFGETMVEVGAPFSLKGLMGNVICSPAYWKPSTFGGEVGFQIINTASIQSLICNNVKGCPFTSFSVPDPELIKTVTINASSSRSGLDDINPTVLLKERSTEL

[3] = Antioxidant activity assessed as DPPH radical scavenging activity at 0.1 to 10 uM incubated for 30 mins by microplate reader based assay; assay type: functional; details: dose 0.1-10 µM
How it was run: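 Compound incubated with DPPH (50 mM, as printed) in ethanol for 30 min, then absorbance read at 520 nm. Ascorbic acid at 25 μM used as positive control; n = 4 independent experiments.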

Mus musculus [4] = experiment: Antiinflammatory activity BALB/c mouse assessed as inhibition of carbachol-induced bronchial reactivity at 10 mg/kg, po administered on day 0 and 7 and measured upto 21 days; assay type: functional, organism-based; details: time day <=21
Mus musculus [5] = experiment: Antiinflammatory activity in zymosan-induced CD-1 mouse peritonitis model assessed as reduction in LOX derived metabolites at 10 mg/kg, po preincubated with compound for 60 mins followed by zymosan addition and measured after 30 mins; assay type: functional, organism-based; details: time 90.0 min
How it was run: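 Oral dosing at 10 mg/kg in zymosan peritonitis; mice killed 30 min after zymosan. Peritoneal exudate lipid mediators and fatty acids profiled by UPLC-MS/MS, with LTC4 measured by ELISA; results expressed as fold change versus vehicle.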

[6] = Drug metabolism in human liver-on-chip assessed as compound conjugation with sulfate incubated for 48 hrs by UPLC-MS/MS analysis; assay type: ADME, tissue-based
How it was run: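 Liver-on-chip built from differentiated HepaRG cells (hepatocyte-like and biliary-like) with a HUVEC endothelial layer. Loaded with compound at 1 μM and incubated 48 h; compound and metabolites quantified from extracted chromatograms; n = 3 independent experiments.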

inhibition [1]: inactive
inhibition [2]: inactive
Drug metabolism [6]: Metabolite_Detected
Structure (SMILES): C/C(=C\CC/C(C)=C/CC[C@]1(C)CCc2c(C)c(O)c(C)c(C)c2O1)CCC=C(CO)CO
Activity (Monocyte): Non-Toxic
Activity [3]: inactive
Activity (Mus musculus [4]): Active
Activity (Mus musculus [5]): Active
